From ChEMBL document CHEMBL1781975, “Synthesis, crystal structure and antimicrobial activity of deoxybenzoin derivatives from genistein” (2008)
≈ marks a conversion by molar mass, not a printed value. Calls of active or inactive are those of the source. No cut-off for these calls is given here.

What was measured:
Aspergillus niger = assay: Antifungal activity against Aspergillus niger after 48 hrs by MTT assay; type: functional, organism-based
In short: (§1)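 Fungi tested by microdilution in RPMI-1640 buffered with 0.165 mol/L MOPS to pH 7.0. Compounds from a 50 mg/ml DMSO stock serially diluted. Inoculum approx. 10⁵ cfu/ml, 37 °C for 48 h. MIC scored visually, then MTT (2 mg/ml in PBS) added, 12 h at room temperature, absorbance 550 nm.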

Staphylococcus aureus = assay: Antibacterial activity against Staphylococcus aureus after 24 hrs by MTT assay; type: functional
In short: (§2)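 Broth microdilution MIC in Mueller-Hinton medium, compounds from a 50 mg/ml DMSO stock serially diluted in the wells. Inoculum approx. 10⁵ cfu/ml, incubated 37 °C for 24 h. MIC read visually. PBS (pH 7.4) with 2 mg/ml MTT then added, 12 h further incubation at room temperature, OD at 550 nm.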

Pseudomonas fluorescens = assay: Antibacterial activity against Pseudomonas fluorescens after 24 hrs by MTT assay; type: functional; in short: as §2
Bacillus subtilis = assay: Antibacterial activity against Bacillus subtilis after 24 hrs by MTT assay; type: functional; in short: as §2
Candida albicans = assay: Antifungal activity against Candida albicans after 48 hrs by MTT assay; type: functional, organism-based; in short: as §1
Trichophyton rubrum = assay: Antifungal activity against Trichophyton rubrum after 48 hrs by MTT assay; type: functional, organism-based; in short: as §1
Escherichia coli = assay: Antibacterial activity against Escherichia coli after 24 hrs by MTT assay; type: functional; in short: as §2

Structure (SMILES) | MIC (Aspergillus niger) | MIC (Staphylococcus aureus) [µg/mL] | MIC (Pseudomonas fluorescens) [µg/mL] | MIC (Bacillus subtilis) [µg/mL] | MIC (Candida albicans) | MIC (Trichophyton rubrum) | MIC (Escherichia coli) [µg/mL]
O=C(Cc1ccc(OCCBr)cc1)c1c(O)cc(OCCBr)cc1OCCBr | inactive | > 50 | > 50 | 30.5 (≈ 52.5 µM) | inactive | inactive | 36.5 (≈ 62.8 µM)
NC[C@H]1O[C@H](O[C@H]2[C@H](O)[C@@H](O[C@H]3O[C@H](CO)[C@@H](O)[C@H](N)[C@H]3O)[C@H](N)C[C@@H]2N)[C@H](O)[C@@H](O)[C@@H]1O [KANAMYCIN] | – | 1 (≈ 2.06 µM) | 3.9 (≈ 8.05 µM) | 1 (≈ 2.06 µM) | – | – | 0.45 (≈ 0.929 µM)
O=C(O)COc1ccc(CC(=O)c2c(OCC(=O)O)cc(OCC(=O)O)c(Cc3c(OCC(=O)O)cc(OCC(=O)O)c(C(=O)Cc4ccc(OCC(=O)O)cc4)c3O)c2O)cc1 | inactive | > 50 | > 50 | 12.5 (≈ 14.2 µM) | inactive | inactive | 25 (≈ 28.4 µM)
O=C(Cc1ccc(O)cc1)c1c(O)cc(O)cc1O | inactive | > 50 | > 50 | 40.5 (≈ 156 µM) | inactive | inactive | 42.5 (≈ 163 µM)
O=C(O)COc1ccc(CC(=O)c2c(O)cc(OCC(=O)O)cc2OCC(=O)O)cc1 | inactive | > 50 | > 50 | 45.5 (≈ 105 µM) | inactive | inactive | 48.5 (≈ 112 µM)
CC1(C)S[C@@H]2[C@H](NC(=O)Cc3ccccc3)C(=O)N2[C@H]1C(=O)O [PENICILLIN G] | – | 2 (≈ 5.98 µM) | > 50 | 7.8 (≈ 23.3 µM) | – | – | > 50
O=C(Cc1ccc(OCCCBr)cc1)c1c(OCCCBr)cc(OCCCBr)c(Cc2c(OCCCBr)cc(OCCCBr)c(C(=O)Cc3ccc(OCCCBr)cc3)c2O)c1O | inactive | > 50 | > 50 | 6.25 (≈ 4.97 µM) | inactive | inactive | 17.5 (≈ 13.9 µM)
O=c1c(-c2ccc(O)cc2)coc2cc(O)cc(O)c12 [GENISTEIN] | inactive | > 50 | > 50 | > 50 | inactive | inactive | > 50
COc1ccc(CC(=O)c2c(O)cc(OC)cc2OC)cc1 | inactive | > 50 | > 50 | > 50 | inactive | inactive | > 50
COc1ccc(CC(=O)c2c(OC)cc(OC)c(Cc3c(OC)cc(OC)c(C(=O)Cc4ccc(OC)cc4)c3O)c2O)cc1 | inactive | > 50 | > 50 | 31.5 (≈ 51.1 µM) | inactive | inactive | 38.5 (≈ 62.4 µM)
O=C(Cc1ccc(OCCCBr)cc1)c1c(O)cc(OCCCBr)cc1OCCCBr | inactive | > 50 | > 50 | 25 (≈ 40.1 µM) | inactive | inactive | 25 (≈ 40.1 µM)
CC(=O)N1CCN(c2ccc(OCC3COC(Cn4ccnc4)(c4ccc(Cl)cc4Cl)O3)cc2)CC1 (stereo not given) [KETOCONAZOLE] | – | > 50 | > 50 | > 50 | – | – | > 50
